TAAR1 antag: human TAAR1 antagonism. inhibition, % at 3 µM. AID 624466. hit rate 1.5% among 360,000. CHO RD-HGA16 TAAR1, Fluo-8 calcium fluorescence, antagonist. Q96RJ0;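 active means inhibition above a per-plate cutoff, the mean inhibition of test compounds on that plate plus 3 SD, cut at about 49% in these data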;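 further: 0% = DMSO plus EC80 beta-PEA response and 100% = DMSO alone without agonist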
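Assay system: RD-HGA16 CHO cells with stable hTAAR1 and Gα16 / Reagent: EC80 β-phenethylamine stimulus / Doses: 3 µM, single point / Timing: dye loading 75 min at 37 °C, then 30 min room temperature / Measured by: Fluo-8 intracellular calcium dye fluorescence, real-time kinetic reads / Controls: vehicle wells and EC80 agonist wells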
TAAR1 ag: agonists of human TAAR1. hit rate 0.99% among 360,000. Q96RJ0. AID 624467. activation, % at 3 µM. CHO RD-HGA16 TAAR1, Fluo-8 calcium fluorescence; vehicle wells 0%, saturating PEA agonist 100%;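 active means activation above the mean activation of all test compounds in the run plus 3 SD, cut at about 38% in these data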
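Signal – calcium-sensitive Fluo-8 signal, excitation 470-495, emission 515-575 nm · System – RD-HGA16 (CHO) cells co-expressing Gα16 and hTAAR1 · Incubation – 17-24 h seeding, 75 min 37 °C dye, 30 min RT · Compound dosing – 3 µM single concentration · Repeats – no replicates (n 1)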
OX1R antag-1: blocks the human orexin 1 receptor | O43613 | OX1R-expressing cells, FRET antagonist read-out | inhibition, % at 6.6 µM | hit rate 1.8% among 330,000 | AID 485270; in the data active means inhibition mostly above about 38%, no sharp cut-off; inactive means mostly below about 40%;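 further: 0% = agonist challenge alone and 100% = reference antagonist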
Target sequence (O43613 whole entry, looked up): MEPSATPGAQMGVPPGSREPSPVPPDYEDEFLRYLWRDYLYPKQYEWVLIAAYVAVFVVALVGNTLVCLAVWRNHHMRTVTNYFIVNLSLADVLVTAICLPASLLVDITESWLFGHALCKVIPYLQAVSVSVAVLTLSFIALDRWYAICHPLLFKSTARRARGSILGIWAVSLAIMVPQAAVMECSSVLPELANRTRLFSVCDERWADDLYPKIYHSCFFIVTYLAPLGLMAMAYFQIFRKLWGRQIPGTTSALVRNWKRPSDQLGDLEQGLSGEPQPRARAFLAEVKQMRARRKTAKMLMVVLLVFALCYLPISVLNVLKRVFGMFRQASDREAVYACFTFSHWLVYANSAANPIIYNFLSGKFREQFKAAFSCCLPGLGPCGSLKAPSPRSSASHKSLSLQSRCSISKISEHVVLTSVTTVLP
OX1R antag-2: human HCRTR1 antagonism. O43613. CHO/OX1R cells, Fluo-8 calcium fluorescence, orexin A. inhibition, % at 5 µM. hit rate 0.43% among 330,000;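 active means inhibition above its plate's threshold, mean inhibition of all tested compounds on the plate plus 3 SD, cut at about 37% in these data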;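 further: 0% = orexin A challenge wells and 100% = SB-334867-A antagonist wells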
CHO parental Ca: counter-screen for OX1R antagonists: effect in parental CHO cells | parental CHO-K1, ATP-induced calcium, Fluo-8 fluorescence | inhibition, % at 5.6 µM | hit rate 0.63% among 330,000;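 active means inhibition above that plate's mean sample inhibition plus 3 SD, cut at about 26% in these data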;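 further: 0% = ATP-challenged DMSO wells and 100% = DMSO wells without ATP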
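Material: Parental CHO cells | Reagent: ATP | Compound dosing: Single nominal dose of 5.6 µM per compound | Detection: Intracellular calcium via Fluo-8 no-wash fluorescent dye | Read-out: % inhibition of ATP-induced calcium mobilization | Benchmarks: Low control ATP plus DMSO, high control DMSO only | Replicates: Singlicate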
GalR3 antag: antagonists of human GalR3. O60755. HEK293 GalR3-CNG cAMP membrane potential fluorescence; galR3 body fused to GalR1 C-terminus. inhibition, % at 3 µM. hit rate 0.44% among 360,000;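 active means inhibition above the screen-wide average plus 3 SD, cut at about 13% in these data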;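 further: forskolin and galanin both at EC90 stimulate the cells; cAMP rise reported by CNG channel membrane potential dye signal; 0% = forskolin plus galanin with DMSO and 100% = forskolin alone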
Numbers without * were called inactive; · = no result shown. Compounds with a hit are over-represented: about 4.2% of the library has one in this group of screens.

SMILES	TAAR1 antag	TAAR1 ag	OX1R antag-1	OX1R antag-2	CHO parental Ca	GalR3 antag
CCN1CCN(c2ccc(S(=O)(=O)N3CCCCC3)cc2NC(=O)/C=C/c2ccc(OC(F)F)cc2)CC1	7.1	12.8	-4.6	-15.0	4.2	-5.5
O=C(NC1CCCc2c1cnn2-c1ccc(F)cc1F)c1ccccc1N1CCOCC1 (configuration not stated)	-5.7	-2.3	-3.3	-24.4	-9.4	-2.6
COc1ccc(NCC(=O)Nc2cccc(S(=O)(=O)N3CCCC3)c2)cc1Cl	-19.6	1.2	9.0	15.3	-8.1	-3.7
COc1ccccc1-c1sc2ccccc2c1C#Cc1ccc(N(C)C)cc1	3.9	-0.6	5.8	-47.4	-21.7	-6.5
O=C(Cn1ncc(Cl)c(Cl)c1=O)N1CCN(S(=O)(=O)c2ccc3ccccc3c2)CC1	18.9	8.2	17.2	36.0	30.8*	-5.1
Cc1ccc(Cn2nnc3c(=O)n(CC(=O)OCc4ccccc4)cnc32)cc1	21.3	8.6	9.3	35.8	30.6*	-3.5
CCn1c(CN2CCN(c3ccc(OC)cc3)CC2)nc2cc(S(=O)(=O)N(C)C)ccc21	-20.0	8.2	3.0	-14.0	-2.0	-8.4
Cc1c(NC(=O)CN2C(=O)C3C4C=CC(C4)C3C2=O)c(=O)n(-c2ccccc2)n1C (configuration not stated)	4.4	4.2	7.5	2.1	-9.3	-3.7
CCCSc1nsc(NC(=O)Nc2ccc(F)cc2F)n1	8.6	7.0	45.0	-20.1	21.9	-2.7
O=[N+]([O-])c1ccc(-c2nnc(-c3ccccc3)c(NCCCO)n2)cc1	-12.7	0.3	38.4*	-2.9	1.1	-2.2
CSc1nc(N)nc(SCC(=O)Nc2ccc(Cl)cc2)c1C#N	25.8	10.3	19.5	-5.9	10.7	-7.9
COCCCn1c(N)c(-c2nc3ccccc3n2C)c2nc3ccccc3nc21	49.2*	22.5	21.7	-4.5	-11.6	-5.3
O=C(CCl)N(c1ccc(Cl)cc1)c1c[nH]c2ccccc12	25.7	39.1*	-2.0	4.7	-0.3	-7.6
COc1ccc(CCNc2nc(-c3ccc(O)cc3)cs2)cc1OC	29.3	6.1	32.1*	61.0*	58.1*	-4.5
C=CC[C@H]1CC(C)=C[C@H](CC=C)N1C(=O)c1cc(COc2ccccc2SC)on1	52.8*	0.9	39.6	-17.5	44.4*	-2.1
COc1ccc(S(=O)(=O)Cc2ccc(C(=O)N3CCCC3)o2)cc1	-25.2	10.9	8.9	-11.0	-4.0	-0.4
Cc1cc(C(F)F)n2nc(C(=O)Nc3sc4c(c3C(N)=O)CCC4)nc2n1	-4.3	2.3	57.4*	-1.6	-3.8	-1.4
FC(F)(F)c1ccccc1Cc1c(-c2ccc(Cl)cc2)nc2c3ccccc3ccn12	-6.3	-0.9	·	·	·	-0.9
CCCn1nc(NS(=O)(=O)c2cccc3nonc23)c2cc3cccc(C)c3nc21	-12.6	1.2	52.1*	-2.1	-22.9	-6.7
O=C(CN1CCN(Cc2ccc(Cl)cc2)CC1)N/N=C/c1cccc(F)c1	-24.8	26.0	-0.6	-11.2	-20.4	-0.7
CNS(=O)(=O)c1cc(S(=O)(=O)NC)c2cccc3c2c1NC3=O	5.5	5.1	65.7*	-4.6	7.0	-2.1
CC(C)=C(C#N)c1nc2ccccc2s1	16.6	13.4	9.5	74.3*	49.9*	-3.6
O=C(CSc1nc2ncc(Cl)cc2[nH]1)Nc1cccc(F)c1	13.9	10.7	47.1*	-13.9	3.9	-5.8
CCC(NC(=O)c1cc(COc2ccc(C)nc2)on1)c1ccc(C)cc1 (configuration not stated)	8.1	49.2*	13.7	-14.8	1.0	1.1
CC(C)C(=O)Nc1ccc(C(=O)NNC(=O)C(c2ccccc2)c2ccccc2)cc1	-25.1	5.6	12.0	-7.2	0.3	-6.2
CCS(=O)(=O)NCCCc1ccccc1	-10.9	3.4	12.1	-16.1	-6.4	-3.4
CC1CN(C(=O)c2cc([N+](=O)[O-])cc([N+](=O)[O-])c2)CC(C)O1 (configuration not stated)	11.4	1.1	61.8*	-20.8	-17.2	-5.7
COc1ccc(/C=N/NC(=O)c2cc(-c3ccccc3)nc3ccccc23)c(OC)c1	34.6	6.0	42.3*	20.5	-12.3	-6.8
COc1ccc(N(C)C(=O)C2CCCN2S(=O)(=O)c2cccc3nsnc23)cc1 (configuration not stated)	3.6	1.7	23.1	-19.9	-8.6	-6.5
O=C(CCN1CCN(c2ccc(F)cc2)CC1)Nc1ccc(F)cc1	3.1	5.1	4.9	-25.4	-11.7	-1.4
